Results: publication PMC5532717 (ACS Central Science, 2017)

Assays:
Type in all cases: biochemical
GAA = GAA (Mus musculus, UniProt P70699); test: Competitive ABPP against probe 13 in mouse gastrointestinal lysate; details: mouse intestine lysate, 1 h at 37 °C
In short: (§1)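 Mixed mouse duodenum, jejunum and ileum homogenates were made in 25 mM potassium phosphate pH 6.5 with protease inhibitors (40 μg protein). Held 5 min on ice in McIlvaine buffer pH 4 or 7. Incubated 1 h at 37 °C with test compound (final 150 to 0.005 μM, plus 0), then probe 13 for 30 min at 37 °C. Boiled in Laemmli buffer, 10% SDS–PAGE, Cy5 fluorescence scan.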

sucrase-isomaltase (SIS) = sucrase-isomaltase (SIS) (Mus musculus, UniProt B5THE3); test: as above; details: mouse intestine lysate, 1 h at 37 °C
sucrase-isomaltase (SIS), sequence (B5THE3 1-1818): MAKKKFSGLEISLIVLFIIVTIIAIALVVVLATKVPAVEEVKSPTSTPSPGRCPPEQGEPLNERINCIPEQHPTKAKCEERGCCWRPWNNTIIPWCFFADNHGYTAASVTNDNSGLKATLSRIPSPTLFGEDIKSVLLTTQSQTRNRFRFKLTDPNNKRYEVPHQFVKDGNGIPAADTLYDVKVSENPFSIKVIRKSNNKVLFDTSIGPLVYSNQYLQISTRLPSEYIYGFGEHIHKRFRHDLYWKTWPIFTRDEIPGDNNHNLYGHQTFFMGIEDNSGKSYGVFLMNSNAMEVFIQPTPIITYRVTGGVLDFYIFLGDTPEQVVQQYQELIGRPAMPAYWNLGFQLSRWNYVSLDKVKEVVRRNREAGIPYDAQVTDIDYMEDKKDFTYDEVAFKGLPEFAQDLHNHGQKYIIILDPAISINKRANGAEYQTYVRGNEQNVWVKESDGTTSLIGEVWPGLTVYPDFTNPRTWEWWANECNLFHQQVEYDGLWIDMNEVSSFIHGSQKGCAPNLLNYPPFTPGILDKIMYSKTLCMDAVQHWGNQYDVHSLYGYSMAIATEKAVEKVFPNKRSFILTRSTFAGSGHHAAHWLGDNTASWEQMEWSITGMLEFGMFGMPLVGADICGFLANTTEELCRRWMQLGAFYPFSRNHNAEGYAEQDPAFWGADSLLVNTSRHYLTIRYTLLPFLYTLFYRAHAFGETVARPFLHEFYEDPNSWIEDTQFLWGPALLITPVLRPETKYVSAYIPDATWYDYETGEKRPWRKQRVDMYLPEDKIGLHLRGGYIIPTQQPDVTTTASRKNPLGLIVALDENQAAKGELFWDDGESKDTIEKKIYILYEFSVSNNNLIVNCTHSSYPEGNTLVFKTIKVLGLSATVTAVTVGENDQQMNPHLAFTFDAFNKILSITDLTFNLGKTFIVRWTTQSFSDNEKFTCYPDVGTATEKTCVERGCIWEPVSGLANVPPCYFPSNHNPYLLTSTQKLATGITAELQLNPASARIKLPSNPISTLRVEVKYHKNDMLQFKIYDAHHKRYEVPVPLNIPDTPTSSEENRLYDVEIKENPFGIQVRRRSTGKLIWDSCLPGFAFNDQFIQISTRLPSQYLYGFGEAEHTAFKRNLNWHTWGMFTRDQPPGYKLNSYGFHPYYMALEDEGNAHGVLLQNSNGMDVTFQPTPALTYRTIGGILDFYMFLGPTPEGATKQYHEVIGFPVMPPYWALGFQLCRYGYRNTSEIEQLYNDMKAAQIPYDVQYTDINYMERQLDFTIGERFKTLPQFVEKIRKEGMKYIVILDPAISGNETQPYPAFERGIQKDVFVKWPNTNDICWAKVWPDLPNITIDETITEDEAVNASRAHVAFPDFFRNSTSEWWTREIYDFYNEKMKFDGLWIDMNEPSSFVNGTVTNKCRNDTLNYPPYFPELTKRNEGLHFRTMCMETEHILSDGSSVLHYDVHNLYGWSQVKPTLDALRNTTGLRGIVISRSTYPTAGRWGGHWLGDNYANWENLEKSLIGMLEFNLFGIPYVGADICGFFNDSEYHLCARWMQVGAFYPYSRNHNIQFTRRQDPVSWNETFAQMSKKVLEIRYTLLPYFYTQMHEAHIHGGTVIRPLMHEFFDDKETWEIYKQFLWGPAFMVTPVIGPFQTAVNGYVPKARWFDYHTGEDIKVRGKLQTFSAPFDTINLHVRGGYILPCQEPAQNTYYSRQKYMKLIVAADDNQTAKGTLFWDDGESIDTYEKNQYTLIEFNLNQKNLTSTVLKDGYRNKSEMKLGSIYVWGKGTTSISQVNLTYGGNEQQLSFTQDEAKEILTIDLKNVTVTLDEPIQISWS
In short: as §1

GBA1 = target: T1, GBA1 (Mus musculus, UniProt P17439); test: as above; details: mouse intestine lysate, 1 h at 37 °C
T1 sequence (P17439 20-515): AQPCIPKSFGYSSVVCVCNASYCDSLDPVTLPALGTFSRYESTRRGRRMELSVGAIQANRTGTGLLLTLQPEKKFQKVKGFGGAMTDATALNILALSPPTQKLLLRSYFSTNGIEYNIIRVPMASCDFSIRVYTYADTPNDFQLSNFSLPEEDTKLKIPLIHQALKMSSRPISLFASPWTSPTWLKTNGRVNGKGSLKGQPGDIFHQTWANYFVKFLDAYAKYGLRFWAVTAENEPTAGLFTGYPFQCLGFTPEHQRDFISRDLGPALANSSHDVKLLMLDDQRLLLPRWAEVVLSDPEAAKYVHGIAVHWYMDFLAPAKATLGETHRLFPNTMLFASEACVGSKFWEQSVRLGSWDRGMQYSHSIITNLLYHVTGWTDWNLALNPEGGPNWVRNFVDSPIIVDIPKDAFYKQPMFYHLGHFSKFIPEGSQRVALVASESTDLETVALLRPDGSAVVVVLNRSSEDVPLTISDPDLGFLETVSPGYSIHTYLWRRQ
In short: as §1

GANAB = target: T2, GANAB (Homo sapiens, UniProt Q14697); test: Competitive ABPP against probe 13 in fibroblast lysates, pH 7; details: pH 7, preincubation 15, 30 or 60 min
T2 sequence (Q14697 29-944): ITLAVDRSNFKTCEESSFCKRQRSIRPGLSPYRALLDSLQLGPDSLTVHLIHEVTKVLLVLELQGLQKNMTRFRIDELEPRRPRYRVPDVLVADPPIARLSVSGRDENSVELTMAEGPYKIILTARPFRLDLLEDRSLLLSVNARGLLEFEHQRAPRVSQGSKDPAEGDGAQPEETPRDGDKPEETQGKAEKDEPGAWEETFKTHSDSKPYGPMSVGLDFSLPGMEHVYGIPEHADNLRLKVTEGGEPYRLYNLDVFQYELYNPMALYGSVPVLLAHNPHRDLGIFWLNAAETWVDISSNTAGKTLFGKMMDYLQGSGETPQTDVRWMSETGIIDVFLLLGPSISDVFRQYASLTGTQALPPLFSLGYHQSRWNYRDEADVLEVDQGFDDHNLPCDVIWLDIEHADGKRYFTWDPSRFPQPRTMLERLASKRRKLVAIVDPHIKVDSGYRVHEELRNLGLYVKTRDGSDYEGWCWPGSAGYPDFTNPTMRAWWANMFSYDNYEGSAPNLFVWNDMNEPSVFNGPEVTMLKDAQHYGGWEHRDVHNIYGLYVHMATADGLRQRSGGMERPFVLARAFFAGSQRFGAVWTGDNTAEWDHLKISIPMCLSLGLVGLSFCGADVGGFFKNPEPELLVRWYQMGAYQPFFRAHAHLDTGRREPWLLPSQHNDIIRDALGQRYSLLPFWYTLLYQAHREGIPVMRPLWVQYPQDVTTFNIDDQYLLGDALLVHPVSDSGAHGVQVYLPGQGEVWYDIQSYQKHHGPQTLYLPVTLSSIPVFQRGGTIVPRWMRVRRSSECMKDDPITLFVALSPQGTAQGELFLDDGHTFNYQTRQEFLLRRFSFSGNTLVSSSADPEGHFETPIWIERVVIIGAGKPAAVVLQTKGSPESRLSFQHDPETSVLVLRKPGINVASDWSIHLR
T2 sequence (P14314 15-528 partner): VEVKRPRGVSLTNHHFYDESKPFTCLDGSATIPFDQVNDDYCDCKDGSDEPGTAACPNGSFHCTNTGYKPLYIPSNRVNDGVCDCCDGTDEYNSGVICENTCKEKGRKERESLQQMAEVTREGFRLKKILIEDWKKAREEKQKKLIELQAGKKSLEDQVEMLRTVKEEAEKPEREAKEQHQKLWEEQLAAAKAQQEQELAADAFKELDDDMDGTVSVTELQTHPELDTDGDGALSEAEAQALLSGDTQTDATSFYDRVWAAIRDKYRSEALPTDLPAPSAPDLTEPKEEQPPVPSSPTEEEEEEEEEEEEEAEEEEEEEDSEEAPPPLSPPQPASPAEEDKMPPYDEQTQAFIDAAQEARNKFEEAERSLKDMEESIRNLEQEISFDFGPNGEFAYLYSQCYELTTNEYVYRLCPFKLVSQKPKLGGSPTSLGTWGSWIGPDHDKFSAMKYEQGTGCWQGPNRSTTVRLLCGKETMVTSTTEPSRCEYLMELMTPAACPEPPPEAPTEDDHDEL
In short: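 Human normal dermal fibroblast homogenate (17.6 μg total protein) in 150 mM McIlvaine buffer for 5 min on ice, at pH 4 for GAA and pH 7 for GANAB. Exposed to test compound for 15, 30 or 60 min at 37 °C, then labeled with Cy5 aziridine probe 13 for 30 min at 37 °C. Denatured at 98 °C, 10% SDS–PAGE, Cy5 in-gel fluorescence scan.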

GAA, sequence (P70699 70-953): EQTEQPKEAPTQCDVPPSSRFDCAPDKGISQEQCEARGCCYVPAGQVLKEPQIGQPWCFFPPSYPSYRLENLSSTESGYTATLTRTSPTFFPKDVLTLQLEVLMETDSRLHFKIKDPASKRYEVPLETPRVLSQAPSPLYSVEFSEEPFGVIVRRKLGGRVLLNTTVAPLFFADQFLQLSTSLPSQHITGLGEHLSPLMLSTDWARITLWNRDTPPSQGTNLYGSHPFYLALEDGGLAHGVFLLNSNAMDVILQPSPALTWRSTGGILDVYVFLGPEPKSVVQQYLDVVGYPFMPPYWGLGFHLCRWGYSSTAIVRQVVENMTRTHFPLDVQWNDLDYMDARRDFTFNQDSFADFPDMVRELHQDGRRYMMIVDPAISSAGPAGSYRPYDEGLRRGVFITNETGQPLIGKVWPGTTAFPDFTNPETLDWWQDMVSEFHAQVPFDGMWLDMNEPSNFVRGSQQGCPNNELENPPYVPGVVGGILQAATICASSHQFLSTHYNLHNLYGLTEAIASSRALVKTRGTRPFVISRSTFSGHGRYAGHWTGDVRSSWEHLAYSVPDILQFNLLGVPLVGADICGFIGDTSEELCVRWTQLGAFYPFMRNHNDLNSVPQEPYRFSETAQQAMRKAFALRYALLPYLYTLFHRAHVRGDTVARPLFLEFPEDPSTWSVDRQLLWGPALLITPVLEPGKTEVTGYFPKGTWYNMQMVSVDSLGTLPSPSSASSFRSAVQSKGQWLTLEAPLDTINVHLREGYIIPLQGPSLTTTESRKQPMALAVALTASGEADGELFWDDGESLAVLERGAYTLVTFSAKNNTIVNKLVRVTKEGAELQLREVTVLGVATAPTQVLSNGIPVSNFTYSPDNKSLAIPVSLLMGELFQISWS

O=S1(=O)O[C@@H]2[C@H](O)[C@@H](O)[C@H](O)[C@@H](CO)[C@@H]2O1 [Compound 5, 1,6-epi-cyclophellitol cyclosulfate]
inhibition of probe 13 labeling of GAA (GAA): inhibited | inhibition of probe 13 labeling of SIS (sucrase-isomaltase (SIS)): inhibited | competition of off-target probe 13 labeling of GBA1 (GBA1): not outcompeted | inhibition of probe 13 labeling of GANAB (GANAB): time dependent inhibition
